This is an account of results in ChEMBL document CHEMBL1240363, “Pharmacokinetics of ertapenem following intravenous and subcutaneous infusions in patients” (Antimicrob Agents Chemother, 2010).

The structures appear in SMILES notation.

A short description of data set [1]: Half life in patient with bacterial infection at […], iv administered at 30 mins regimen for 24 hrs by LC/MS/MS analysis. Type of data set: ADME, organism-based. To be noted: human, in vivo. Summed up: (§1)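 Six infected patients received ertapenem 1 g once daily, infused over 30 min: first i.v. via a central vein, then s.c. into the anterior thigh for one day. Arterial plasma was sampled over 24 h at steady state (i.v. on days 4–7). Plasma was stabilized 1:1 at pH 6.5 and assayed by LC-MS/MS. Total concentrations were fitted with compartmental models (1/y weighting), giving Cmax, tmax, t1/2, AUC0-24, CL and Vss as mean ± SD.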

In a further data set the test system is Homo sapiens. The experiment in a line: Ratio of AUC (0 to 24 hrs) in sc dosed patient with bacterial infection to AUC (0 to 24 hrs) in iv dosed patient with bacterial infection. Type of data set: ADME, organism-based. Conditions: in vivo. Summed up:
as §1

The nature of data set [2]: fT>MIC methicillin-resistant Staphylococcus aureus-infected kinetic model. The format is functional.
Data set [3] in a line: Cmax in patient with bacterial infection at 1 gm[…], sc administered at 30 mins regimen for 24 hrs by LC/MS/MS analysis. The format is ADME, organism-based. Further details: route subcutaneous. To be noted: human, in vivo. Summed up: as §1
Data set [4] can be described thus: Clearance in patient with bacterial infection at 1 gm[…], iv administered at 30 mins regimen for 24 hrs by LC/MS/MS analysis. Type of data set: ADME, organism-based. Conditions: human, in vivo. In outline: as §1
Data set [5] can be described thus: fT>MIC […] Escherichia coli-infected kinetic model. The format is functional.
The nature of data set [6]: Tmax in patient with bacterial infection at 1 gm[…], sc administered at 30 mins regimen for 24 hrs by LC/MS/MS analysis. The format is ADME, organism-based. Conditions: human, in vivo. In outline: as §1
Data set [7] is described as follows: fT>MIC […]-infected kinetic model. Type of data set: functional.
Data set [8] can be described thus: Tmax in patient with bacterial infection at 1 gm[…], iv administered at 30 mins regimen for 24 hrs by LC/MS/MS analysis. Conditions: human, in vivo. Type of data set: ADME, organism-based. Summed up:
as §1

A short description of data set [9]: Half life in patient with bacterial infection at […], sc administered at 30 mins regimen for 24 hrs by LC/MS/MS analysis. The format is ADME, organism-based. Conditions: human, in vivo. Summed up: as §1
The nature of data set [10]: Volume of distribution at steady state in patient with bacterial infection at 1 gm, iv administered at 30 mins regimen for 24 hrs by LC/MS/MS analysis. To be noted: human, in vivo, read-out: Vdss.
Data set [11] can be described thus: Cmax in patient with bacterial infection at 1 gm[…], iv administered at 30 mins regimen for 24 hrs by LC/MS/MS analysis. Type of data set: ADME, organism-based. Also on record: route intravenous. To be noted: human, in vivo. Summed up: as §1
Data set [12] is described as follows: fT>MIC […] Klebsiella pneumoniae-infected kinetic model. The format is functional.

The half-life is the time in which the quantity being followed falls by half. A low value points to rapid decline. Usually Cmax stands for the maximum level reached in the sampled fluid or tissue. The term clearance denotes the rate of elimination divided by the concentration. A lower clearance goes with inefficient removal. What is called Tmax is the time from dosing to the highest level. `C[C@@H](O)[C@H]1C(=O)N2C(C(=O)O)=C(S[C@@H]3CN[C@H](C(=O)Nc4cccc(C(=O)O)c4)C3)[C@H](C)[C@H]12` [ERTAPENEM]: the half-life is 3.9 h in [1] and 5.4 h in [9]. Also, in the data set on Homo sapiens, the “Ratio AUC” value stood at 0.99. In addition, the fT>MIC in data set [2], in data set [5], in data set [7] and in data set [12] was 30% in each case. The figures for the Cmax in [3] and in data set [11] were 43 µg/mL and 115 µg/mL, respectively. In data set [4], this molecule showed a clearance of 63.3 mL/min. The Tmax in data set [6] amounted to 2.7 h; in data set [8], 0.5 h. In data set [10], the Vd is 16.1 L.
